Myeloid diff MLP = myeloid differentiation induction. ER-HoxA9 myeloid progenitors, lysozyme-GFP differentiation, flow cytometry. hit rate 1% among 360,000. calls only at 10 µM;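 active = normalized GFP-positive differentiation at or above the plate's own cutoff, the solvent-only control mean plus 3 SD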;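 also: cells exposed to compound for four days before flow analysis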
VLA-4 inh = inhibition in a human VLA-4 binding assay. hit rate 0.2% among 330,000. VLA-4 expressing cells, ligand binding flow cytometry. AID 2557. inhibition, % (about 7 µM as worked out from the volumes in the protocol); in the data active = inhibition above about 50%
Target sequence (P13612 whole entry, looked up): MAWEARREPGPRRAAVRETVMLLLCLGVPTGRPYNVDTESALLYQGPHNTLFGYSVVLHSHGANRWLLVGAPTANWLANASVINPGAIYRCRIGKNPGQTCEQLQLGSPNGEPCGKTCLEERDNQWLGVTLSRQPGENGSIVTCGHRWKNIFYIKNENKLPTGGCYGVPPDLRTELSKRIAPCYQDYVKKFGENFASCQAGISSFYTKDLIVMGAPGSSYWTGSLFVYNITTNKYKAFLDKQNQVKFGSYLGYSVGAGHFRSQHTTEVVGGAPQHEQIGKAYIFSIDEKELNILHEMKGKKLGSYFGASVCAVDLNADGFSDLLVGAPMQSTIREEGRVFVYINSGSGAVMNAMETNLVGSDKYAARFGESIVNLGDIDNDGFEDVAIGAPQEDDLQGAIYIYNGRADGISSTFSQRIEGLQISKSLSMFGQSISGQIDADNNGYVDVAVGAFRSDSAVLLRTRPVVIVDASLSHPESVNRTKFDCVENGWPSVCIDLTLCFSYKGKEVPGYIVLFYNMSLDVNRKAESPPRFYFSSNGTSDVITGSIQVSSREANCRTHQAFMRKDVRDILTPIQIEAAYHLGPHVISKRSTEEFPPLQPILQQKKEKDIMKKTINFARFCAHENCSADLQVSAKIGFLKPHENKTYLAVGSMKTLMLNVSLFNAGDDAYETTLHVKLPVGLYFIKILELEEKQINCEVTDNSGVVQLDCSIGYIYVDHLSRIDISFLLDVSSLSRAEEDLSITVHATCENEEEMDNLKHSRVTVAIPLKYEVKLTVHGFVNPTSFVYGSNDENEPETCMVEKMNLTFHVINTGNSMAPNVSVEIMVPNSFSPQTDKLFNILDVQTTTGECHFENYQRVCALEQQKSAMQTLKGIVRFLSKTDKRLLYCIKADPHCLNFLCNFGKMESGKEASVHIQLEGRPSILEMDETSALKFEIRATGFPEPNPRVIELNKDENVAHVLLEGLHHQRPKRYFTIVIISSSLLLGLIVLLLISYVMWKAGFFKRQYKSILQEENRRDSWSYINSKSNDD
Platelet DG rel = platelet dense granule release activity. human platelet-rich plasma, SFLLRN dense granule ATP release, luminescence. inhibition, %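 (compounds screened at 7.5 µM in platelet-rich plasma)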. hit rate 0.22% among 300,000. AID 1663;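 active = mean replicate score, as percent of positive control, at or above 50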
SENP1 inh = blocks the human SENP1 SUMO protease catalytic domain | recombinant SENP1 catalytic domain, CyPet-SUMO1-YPet FRET cleavage | Q9P0U3 | AID 624204 | hit rate 0.21% among 360,000 | inhibition, % at 10 µM;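 active = inhibition at least 30% at 10 µM, raw YFP signal under a set limit, fluorescence ratio 0.5 to 1.5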;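 also: 0% = enzyme with DMSO and 100% = no enzyme wells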
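material = recombinant human SENP1 catalytic domain, His6-tagged | quantity = 20 pM enzyme | reagent = 25 nM SUMO1 FRET substrate | compound dosing = 10 µM single point, 0.5% DMSO | timing = 50 min enzyme reaction, room temperature, light-protected | detection = FRET, CFP and YFP emission | control set = no-enzyme low, enzyme-DMSO high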
Active calls of the source: *; i = inactive; . = no result given; + = active, no number. Hits are enriched below; roughly 1.5% of the tested compounds scored in any of these assays.

SMILES	Myeloid diff MLP	VLA-4 inh	Platelet DG rel	SENP1 inh
Nc1ncnc2c1ncn2C1OC(CO)C(O)C1N (stereo not given)	i	-69.3	-1.6	0.0
CCN(CC)S(=O)(=O)c1cc(NC(=O)C(C)N2CCc3ccccc32)ccc1C (stereo not given)	+	-23.3	5.1	-4.6
CC(C)Cn1c2nc3ccccc3nc2c2c(=O)n(CCN3CCOCC3)cnc21	+	-2.3	8.3	-114.6
CCOC(=O)c1ccc(NCC(O)COc2ccccc2)cc1 (stereo not given)	i	-17.9	2.7	2.9
Cc1cc(/C=C2/C(=O)N(C)C(=S)N2C)c(C)n1C1CC1	+	-55.2	-3.4	-58.9
O=C(/C=C/c1ccncc1)c1cc(Cl)ccc1O	+	-21.0	-5.8	-28.2
COc1ccc(C(=O)Nc2ccccc2C(=O)NC(Cc2ccc(O)cc2)C(=O)NNC(=O)c2ccccc2)cc1 (stereo not given)	i	1.8	-28.6	2.4
CCCN(C(=O)CSc1n[nH]c(-c2ccc(OC)cc2)n1)c1c(N)n(Cc2ccccc2)c(=O)[nH]c1=O	+	-8.9	-3.2	0.3
Nc1cc(=O)[nH]c(SCC(=O)Nc2cccc([N+](=O)[O-])c2)n1	+	7.9	12.6	2.4
COc1ccc(-c2nc(SCC(=O)N(CC(C)C)c3c(N)n(Cc4ccccc4)c(=O)[nH]c3=O)n[nH]2)cc1	i	2.3	6.0	-1.7
CCN(CC)c1ccc(C(=O)NN)cc1	+	17.8	-3.3	-1.2
Cc1ccc(Cl)cc1N1CCN(S(=O)(=O)c2c(C(=O)N3CCOCC3)c(C)n(C)c2C)CC1	+	11.0	-12.3	3.7
Cc1cccc(NC(=O)CC2SC(=O)N(c3ccccc3)C2=O)c1 (stereo not given)	i	-8.9	67.3*	4.2
CS(=O)(=O)Nc1ccc(C2=NN(C(=O)c3cccc(F)c3)C(c3cccs3)C2)cc1 (stereo not given)	i	5.0	8.0	0.3
O=C(Cc1ccc(-n2c(=O)[nH]c3ccsc3c2=O)cc1)N1CCN(c2ccc(Cl)cc2)CC1	+	-1.0	-10.1	-2.2
Cc1ccccc1NC(=O)Cn1c(=O)oc2ccccc21	i	16.5	-5.1	1.4
COC(=O)c1cccc(S(=O)(=O)N2CCN(c3nc4ccccc4s3)CC2)c1	i	0.2	2.1	0.9
COc1ccc(C)cc1NC(=O)CCNC(=O)Cn1ccc2ccccc2c1=O	i	5.1	-5.4	-0.9
CCN(CC(=O)Nc1ccc(OC)cc1)CC(=O)N1CC(=O)Nc2ccccc21	i	8.8	.	-0.9
Cn1c(/C(C#N)=C/c2ccc(-c3ccc(S(N)(=O)=O)cc3)o2)nc2ccccc21	+	-96.1	.	-27.8
CCOc1cccc(-c2nnc3n2N=C(c2cc(OC)ccc2OC)CS3)c1	i	-6.5	7.3	0.0
Cc1ccc(N=Nc2cc(C)ccc2N)cc1	i	5.0	70.1*	5.3
C[C@H](CO)N1C[C@H](C)[C@@H](CN(C)Cc2ccc(Cl)c(Cl)c2)Oc2c(NC(=O)Cc3ccccc3)cccc2C1=O	+	-14.6	.	1.4
COC(=O)c1ccc2c(c1)SC1=C(CCCC1=O)N2	i	9.1	-13.2	42.8*
S=C1Cc2ccccc2C(c2ccc(Cl)cc2)N1 (stereo not given)	i	5.5	-8.7	-33.1
SMILES	Myeloid diff MLP	VLA-4 inh	Platelet DG rel	SENP1 inh
OCCC1CN(Cc2ccc3cccc(F)c3n2)CCN1Cc1ccccc1 (stereo not given)	i	16.0	6.0	-4.2
Nc1ncnc2c1ncn2[C@@H]1O[C@H](C(=O)N2CCN(Cc3ccccn3)CC2)[C@@H](O)[C@H]1O	i	.	.	-2.0
N/C(=N\OC(=O)c1ccccc1Cl)c1cccc([N+](=O)[O-])c1	i	15.7	4.5	1.4
Cc1cc2c(SCC(=O)Nc3cccc(O)c3)ncnc2s1	+	.	.	-27.8
COc1ccc(CCNC(=O)c2cc3cccc(OC)c3oc2=O)cc1OC	i	3.6	3.0	0.2
O=C(O)C1=C[C@H](c2ccc(C(F)(F)F)cc2)C[C@H](OCCCCO)O1	i	.	-4.1	1.3
C[C@H](CO)N1C[C@H](C)[C@@H](CN(C)C(=O)Nc2ccc(C(F)(F)F)cc2)Oc2c(NS(=O)(=O)c3cn(C)cn3)cccc2C1=O	i	-13.6	.	2.6
CCN(CC)c1ccc(N)cc1	i	-177.1	.	54.2*
CCCCOC(=O)c1ccc(O)cc1	i	-28.9	-2.0	0.9
CCOc1ccc(S(=O)(=O)Nc2cc(SCC(=O)O)c(O)c3ccccc23)cc1	i	-1.8	-1.1	-0.2
CCC(C)N=Cc1c(Nc2ccccc2)nc2c(C)cccn2c1=O (stereo not given)	i	6.2	0.2	1.2
CN(C)c1ccc(/C=N/Nc2nncc3ccccc23)cc1	i	2.0	53.8*	0.8
CCOCCCNc1nc2c(C)cccn2c(=O)c1/C=C1\SC(=S)N(CC(C)C)C1=O	+	i	-2.6	91.8
Cn1cc(C2=C(c3ccc(Cl)cc3Cl)C(=O)NC2=O)c2ccccc21	+	i	-1.3	-27.6
Oc1ccc(-c2nc3ncccn3c2Nc2ccc3c(c2)OCCO3)cc1	i	-1.9	7.3	13.4
Cc1ccc2c(c1)c(C1=c3ccccc3=NC1=O)c(O)n2C	.	3.0	19.0	0.1
CCOn1c(=O)c[n+]([O-])c2ccccc21	+	0.0	10.3	-1.1
CCCCOc1ccc(CN(CCO)CCO)cc1[N+](=O)[O-]	i	11.4	-0.1	1.1
CCCN1C(=O)/C(=C\C=C2\N(CC)c3ccccc3C2(C)C)SC1=S	+	.	4.5	83.1
CC1CCC(NC(=O)CN2C(=O)NC3(CCCCC3C)C2=O)CC1 (stereo not given)	i	13.3	.	-0.7
Cc1ccc(S(=O)(=O)C(C#N)c2nc3ccccc3nc2N2CCCC2)cc1 (stereo not given)	+	-3.1	-3.1	-17.6
CC(C)(C)c1ccc(OCC(=O)Nc2ccc3c4c(cccc24)C(=O)NC3=O)cc1	+	.	-13.0	24.6
CC(C)(C)n1nnnc1CN(Cc1cccnc1)Cc1ccccc1Cl	+	11.7	0.8	-0.5
COc1ccc(S(=O)(=O)NCC(c2cccnc2)N2CCN(C)CC2)cc1C (stereo not given)	i	-4.7	73.6*	-5.8
CCCCCSc1nc2c(c(=O)[nH]c(=O)n2C)n1CC	i	-8.8	-0.6	-13.7
CCOCCCNc1nc2c(C)cccn2c(=O)c1/C=C1\SC(=S)N(C(C)CC)C1=O (stereo not given)	+	i	13.0	49.5
COc1ccc(Cl)cc1S(=O)(=O)N1CCC(C(=O)N2CCOCC2)CC1	i	8.2	-3.8	1.2
O=C(CO)C(O)C(O)C(O)CO (stereo not given)	+	-7.0	.	-0.3
COc1cc(CNc2ccc3[nH]c(=O)[nH]c3c2)cc(Br)c1OCc1ccc(F)cc1	+	-7.8	-7.4	-0.2
CCCn1nc(C(=O)NNC(=O)C2CSC3(C)CCC(=O)N23)c2ccccc2c1=O (stereo not given)	i	1.2	3.9	1.6
